Laboratory results as given in ChEMBL document CHEMBL1777744, “Synthesis and anti-tumor activity of novel ethyl 3-aryl-4-oxo-3,3a,4,6-tetrahydro-1H-furo[3,4-c]pyran-3a-carboxylates” (Bioorg Med Chem Lett, 2011).

Columns and labels:
Format in all cases: functional, cell-based
HeLa = experiment: Cytotoxicity against human HeLa cells by MTT assay
In short: (§1)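 Colorimetric MTT assay, run as quintuplicate dose-response tests. Cytotoxic effect was plotted against log10 of drug concentration for each cell line. IC50 is the concentration that reduced the optical density of treated cells by 50% relative to untreated cells. 5-fluorouracil served as control.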

A549 = experiment: Cytotoxicity against human A549 cells by MTT assay; in short: as §1
[1] = Cytotoxicity against human QGY cells by MTT assay; in short: as §1

| SMILES | IC50 (HeLa) [µM] | IC50 (A549) [µM] | IC50 [1] [µM] |
| --- | --- | --- | --- |
| CCOC(=O)C12C(=O)OCC=C1COC2c1ccccc1 (centres undefined) | 12.8 | > 1000 | > 1000 |
| CCOC(=O)C12C(=O)OCC=C1COC2c1ccccc1F (centres undefined) | 22.1 | > 1000 | > 1000 |
| CCOC(=O)C12C(=O)OCC=C1COC2c1ccc(F)cc1 (centres undefined) | 22.9 | > 1000 | > 1000 |
| CCOC(=O)C12C(=O)OCC=C1COC2c1cccc(Cl)c1 (centres undefined) | > 1000 | 28.4 | > 1000 |
| CCOC(=O)C12C(=O)OCC=C1COC2c1ccc(Cl)cc1 (centres undefined) | 118 | > 1000 | > 1000 |
| CCOC(=O)C12C(=O)OCC=C1COC2c1ccc(Cl)c(Cl)c1 (centres undefined) | 72.4 | > 1000 | > 1000 |
| CCOC(=O)C12C(=O)OCC=C1COC2c1ccc(Br)cc1 (centres undefined) | 48.7 | > 1000 | > 1000 |
| CCOC(=O)C12C(=O)OCC=C1COC2c1ccc(C(C)(C)C)cc1 (centres undefined) | 25.4 | > 1000 | > 1000 |
| CCOC(=O)C12C(=O)OCC=C1COC2c1ccc(OC)cc1 (centres undefined) | 18.3 | 9.3 | > 1000 |
| CCOC(=O)C12C(=O)OCC=C1COC2c1ccc(OC)c(OC)c1 (centres undefined) | 10 | > 1000 | > 1000 |
| CCOC(=O)C12C(=O)OCC=C1COC2c1cc(OC)cc(OC)c1 (centres undefined) | 16 | > 1000 | > 1000 |
| CCOC(=O)C12C(=O)OCC=C1COC2c1cc(OC)c(OC)c(OC)c1 (centres undefined) | 5.4 | 13.3 | > 1000 |
| CCOC(=O)C12C(=O)OCC=C1COC2c1ccc(N(C)C)cc1 (centres undefined) | 23.4 | 89.6 | > 1000 |
| CCOC(=O)C12C(=O)OCC=C1COC2c1ccc([N+](=O)[O-])cc1 (centres undefined) | 53.4 | 36.8 | > 1000 |
| CCOC(=O)C12C(=O)OCC=C1COC2c1ccco1 (centres undefined) | 28.3 | > 1000 | > 1000 |
| CCOC(=O)C12C(=O)OCC=C1COC2c1cccs1 (centres undefined) | 30.4 | > 1000 | > 1000 |
| CCOC(=O)C12C(=O)OCC=C1COC2c1ccccn1 (centres undefined) | 20.7 | > 1000 | > 1000 |
| O=c1[nH]cc(F)c(=O)[nH]1 [FLUOROURACIL] | 16.1 | 5.6 | 14.1 |
